Compound activity from PubChem.
The full list was thinned out, with hits kept by preference.
Redox H2O2 prof = compounds producing H2O2 with reducing agent – biochemical, NIH compound library profiling, artefact control for MLSCN library redox annotation, primary screen; DTT-dependent redox cycling H2O2, phenol red/HRP absorbance; 100% = 100 µM peroxide control, 0% = buffer; AID 878; hit rate 0.03% among 200,000; activation, % at 10 µM;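 active = activation of at least 50% relative to the plate's high and low controls in the primary single-dose screen; inactive = activation below 50%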;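 also: compound incubated with DTT at 0.8 mM final as the reducing agent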
MPTP inh = permeability transition pore inhibition; isolated mouse mitochondria, Ca2+ swelling absorbance, 30 min; inhibition, % at 10 µM; hit rate 1.4% among 360,000;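 active = inhibition of 50% or more, scaled per plate between neutral and stimulator controls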;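 also: 0% = DMSO wells given calcium and 100% = 1 mM EGTA wells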
L major viab = reduces viability of Leishmania major promastigotes. resazurin fluorescence viability. inhibition, % at 10 µM. hit rate 9% among 200,000. AID 1063; in the data active = inhibition above about 50%;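 also: promastigotes grown with compound for 44 hours at 28 °C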
Lipid droplet = modulators of hepatic lipid droplet formation; inhibition, % at 6.5 µM; AML12 mouse hepatocytes, oleate lipid droplets, BODIPY imaging; AID 1656; hit rate 0.4% among 240,000;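 active = lipid droplet intensity inhibited by at least 50%, with more than 500 cells counted; inconclusive = wells with under 300 cells, treated as cytotoxic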
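Test system: AML12 mouse liver cells; schedule: overnight exposure; technique: high-content imaging of BODIPY-stained droplets and DAPI nuclei; read-out: % inhibition of corrected integrated BODIPY droplet signal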
T cruzi repl = blocks replication of Trypanosoma cruzi. hit rate 1.4% among 300,000. AID 1885. T. cruzi beta-gal in NIH3T3, luminescence, 90 h. inhibition, % (no concentration beside the values);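 active = mean inhibition across valid replicates above about 55%, limit read from the data; inconclusive = mean below that limit but half or more replicates reach it; inactive = mean below it, under half of replicates reach it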;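 also: signal also drops with host cell toxicity which is not excluded here; 0% = plate median of DMSO wells and 100% = zero luminescence signal; higher percent means less beta-gal luminescence so fewer parasites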
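Assay system: NIH/3T3 host cells with β-galactosidase reporter T. cruzi; input: 5,000 host fibroblasts per well; compound: single 50 nL compound addition per well in DMSO; timing: ≥90 h infection period, 3 h prior cell attachment; measured by: GalScreen β-gal luminescence, detergent lysis, 60 min; evaluation: percent inhibition of parasite-derived β-gal signal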
Rh123 counter = membrane potential counter-screen of mitochondrial pore inhibitors; shares compounds with MPTP inh; isolated mitochondria, Rhodamine 123 fluorescence; inhibition, % at 10 µM; hit rate 78% among 5,000; AID 624504; in the data active = inhibition above about 22%;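 also: 0% = DMSO vehicle and 100% = positive control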
MPTP abs DR = dose response confirmation of mitochondrial permeability transition pore inhibitors; isolated mitochondria swelling, absorbance; AID 651561; IC50, µM; hit rate 58% among 780; shares compounds with MPTP inh; in the data active = IC50 below about 20 µM
MPTP counter DR = counter-screen for mitochondrial permeability transition pore inhibitors, dose response; shares compounds with MPTP inh; isolated mitochondria counterscreen, fluorescence read-out; IC50, µM; hit rate 49% among 780; AID 651564; in the data active = IC50 below about 80 µM
* marks the source's active call; other numbers are inactive results; ? = inconclusive; . = no result shown.

SMILES | Redox H2O2 prof | MPTP inh | L major viab | Lipid droplet | T cruzi repl | Rh123 counter | others
COc1ccc(CC2(CO)CCN(Cc3cnn(C)c3C)CC2)cc1 | -0.6 | -0.2 | -3.6 | 13.5 | 1.5 | .
N#C/C(=C(/O)C(Cl)(Cl)Cl)c1nc2ccccc2[nH]1 | . | 75.5* | . | 5.8 | -15.5 | 81.3*
COc1ccc(CCNC(=O)C2CCN(Cc3nc(-c4cccc(Cl)c4)oc3C)CC2)cc1OC | 0.3 | 51.8* | 8.3 | -4.2 | -6.7 | 14.2 | MPTP abs DR=18.5*;MPTP counter DR=36.9*
COCC1CCCN(C(=O)c2cc(COc3ccc4ncccc4c3)on2)C1 (stereo not drawn) | . | 95.1* | . | -16.1 | -62.2 | 96.9*
O=C(Nc1ccc(F)cc1)c1sccc1SCc1cccc(C(F)(F)F)c1 | -3.4 | 2.2 | 18.4 | -7.4 | ? | .
COc1ccc(-n2ccnc2SCC(=O)c2c(N)n(C3CC3)c(=O)[nH]c2=O)cc1 | . | -1.3 | . | . | . | .
CN(C)S(=O)(=O)Oc1ccc(C(=O)Nc2cccc(C(F)(F)F)c2)cc1 | -2.1 | 74.5* | 4.9 | -12.3 | 18.7 | 82.2*
O=C(COC(=O)C12CC3CC(CC(C3)C1)C2)Nc1nc2c(F)c(F)c(F)cc2s1 | 0.1 | 70.4* | -3.5 | -1.4 | 5.8 | 40.2*
Cc1cc(C)c2cc(CN(CCN3CCCC3)C(=O)Nc3ccc(F)cc3)c(=O)[nH]c2c1 | -0.7 | 5.1 | 43.6 | . | 14.3 | .
Cc1cccc(NC(=O)c2ccc(NS(=O)(=O)c3cccc4cccnc34)cc2)c1 | . | -0.2 | . | . | . | .
CC(C)CNC(=O)c1cc(S(=O)(=O)N2CCOCC2)ccc1N1CCCC1 | . | -0.6 | . | -1.2 | -1.0 | .
COc1ccc(C)cc1NC(=O)c1ccccc1NS(=O)(=O)c1ccc(Cl)s1 | -0.6 | 88.1* | 7.6 | -6.9 | 3.7 | 61.0*
CCc1nnc(NC(=O)CCC(=O)NC2CCCc3ccccc32)s1 (stereo not drawn) | 0.1 | 0.5 | 48.4 | 4.6 | -3.0 | .
Cc1ccc(NC(=O)c2ccccc2NS(=O)(=O)c2ccc(Cl)s2)cc1S(=O)(=O)N1CCOCC1 | 0.4 | 98.9* | -4.4 | -21.1 | 9.8 | 77.2*
O=C(NCCc1ccc(Cl)cc1)c1ccc2[nH]c(=O)c(=O)[nH]c2c1 | . | -0.5 | . | -2.6 | -0.8 | .
S=C(Nc1ccc(Br)cc1)N1CCn2cccc2C1c1cccnc1 (stereo not drawn) | -0.3 | 97.1* | 96.1* | 43.6 | 78.7* | 91.7*
O=C1/C(=C/c2ccc([N+](=O)[O-])cc2)CCc2ccccc21 | . | . | . | -0.8 | -9.9 | .
CCOc1cc(/C=C2\N=C(SCC)SC2=O)cc([N+](=O)[O-])c1OC(C)=O | -0.1 | 104.0* | 31.5 | . | -3.3 | 37.1*
CC1CCCCC1NC(=S)Nc1ccc(SC(F)F)cc1 (stereo not drawn) | 0.1 | 66.4* | 17.6 | 3.4 | 29.8 | 91.0*
S=C(NCc1ccco1)Nc1ccc(Oc2ccc(Cl)cc2)cc1 | . | 72.9* | . | 13.9 | -13.4 | 89.8*
CCOC(=O)N1CCC(NC(=O)C2CCCN(Cc3nc(-c4cccc(Cl)c4)oc3C)C2)CC1 (stereo not drawn) | -1.3 | 94.4* | 10.3 | . | 52.0 | 51.4*
CC(=O)C1C(c2ccc(Br)cc2)C2C(C)=NN=C2CC1(C)O (stereo not drawn) | 0.4 | -0.7 | -7.6 | 10.8 | -1.1 | .
CCCCCCCCCCOC(=O)Cn1c(COc2ccccc2OC)[n+](C)c2ccccc21 | . | 52.6* | . | -87.6 | 49.6 | 94.6*
Cc1ccc(S(=O)(=O)N2[C@H](c3cccc(Cl)c3)CC(=O)[C@@H]3CN(S(=O)(=O)c4ccccc4C)[C@H](c4ccc(Cl)cc4)C[C@@H]32)cc1 | . | 81.0* | . | . | . | 68.9*
CN(C(=O)CN1CCN(c2cnn(-c3ccccc3)c(=O)c2Cl)CC1)C1CCS(=O)(=O)C1 (stereo not drawn) | . | -1.8 | . | . | . | .
SMILES | Redox H2O2 prof | MPTP inh | L major viab | Lipid droplet | T cruzi repl | Rh123 counter | others
CCCn1c(SCC(=O)N2CCc3ccccc32)n[nH]c1=O | . | 0.2 | . | . | . | .
O=C(Nc1ccccc1)Nc1nnc(Cc2ccc([N+](=O)[O-])cc2)s1 | 0.8 | 93.2* | -7.6 | -3.0 | 10.8 | 89.1*
c1csc(CNc2ncnc3sccc23)c1 | 0.0 | 89.9* | 8.7 | . | -27.5 | 73.1*
O=C(Cc1ccc(Cl)cc1)Nc1ncc([N+](=O)[O-])s1 | 0.3 | 96.2* | 35.8 | -2.0 | 93.7* | 88.9*
CCC(Sc1nc2ccncc2[nH]1)C(=O)Nc1cc(Cl)ccc1C (stereo not drawn) | . | 0.8 | . | -0.1 | -11.5 | .
O=C(c1ccc(-c2ccccc2)cc1)C1CCCN(C(=O)c2ccncc2)C1 (stereo not drawn) | -1.4 | -1.7 | 16.6 | -1.5 | 28.1 | .
O=C(C(=O)N1CCN(c2ccccc2F)CC1)c1cn(CC(=O)N2CCCC2)c2ccccc12 | . | -0.3 | . | . | . | .
